KDM4C inh: inhibitors of human demethylase GASC-1 KDM4C | 96,000 compounds, 0.15% hits | GST-KDM4C 2-372, H3K9me3 peptide, LANCE TR-FRET | inhibition, % at 12.5 µM | Q9H3R0;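 active means mean replicate inhibition above about 25%, with at least 55% of replicates also reaching it, limit read from the data, passing the limit was not always enough; inconclusive means only one of those two conditions met; inactive means neither condition met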
Target sequence (Q9H3R0 2-372 limits assumed): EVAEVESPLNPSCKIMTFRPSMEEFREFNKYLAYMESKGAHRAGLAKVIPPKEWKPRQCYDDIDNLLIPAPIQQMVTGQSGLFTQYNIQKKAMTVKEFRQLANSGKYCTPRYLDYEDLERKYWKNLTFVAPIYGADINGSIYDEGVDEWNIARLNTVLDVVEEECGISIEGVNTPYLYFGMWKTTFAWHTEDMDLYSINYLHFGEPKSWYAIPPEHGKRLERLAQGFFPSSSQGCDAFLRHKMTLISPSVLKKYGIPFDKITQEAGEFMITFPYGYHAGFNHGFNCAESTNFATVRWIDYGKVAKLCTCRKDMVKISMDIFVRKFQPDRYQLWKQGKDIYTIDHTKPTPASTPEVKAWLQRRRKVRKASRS
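Material: GST-tagged GASC-1 (JMJD2C) catalytic fragment, aa 2-372. Input: enzyme final amount 10 nM. Medium: HEPES buffer, pH 7.5, plus ascorbate. Reagent: H3K9me3 peptide substrate, Fe(II), 2-oxoglutarate. Doses: single dose. Times: reaction 30 min RT, detection step 1 h RT. Measured by: LANCE TR-FRET. Evaluation: Fall in 671/618 emission ratio as inhibition.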
IDH1 mut inh: inhibitors of human IDH1 R132H. O75874. IDH1 R132H reductase, diaphorase/resazurin fluorescence, 60 min. inhibition, % at 10 µM. 70,000 compounds, 0.18% hits; in the data active means inhibition above about 34%; inconclusive means no clear call, values can overlap the other calls; inactive means below about 11%
T cruzi growth-1: T. cruzi proliferation inhibition; AID 624255; T. cruzi beta-gal in NIH3T3, GalScreen luminescence, 90 h; 77,000 compounds, 5.9% hits; inhibition, % at 8.34 µM;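 active means mean inhibition above about 93%, with at least 55% of replicates each passing it, limit read from the data, passing the limit was not always enough; inconclusive means only one of those two conditions holds; inactive means neither condition holds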
T cruzi growth-2: inhibitors of T. cruzi proliferation | shares compounds with T cruzi growth-1 | T. cruzi beta-gal in NIH3T3, GalScreen luminescence, 90 h | inhibition, % at 8.35 µM | 5,600 compounds, 72% hits | AID 651739;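 active means mean replicate inhibition above about 95% and at least 55% of replicates individually reaching it, limit read from the data; inconclusive means only one of the two criteria is met; inactive means neither criterion is met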
T cruzi growth-3: blocks T. cruzi growth in NIH3T3 host cells. inhibition, % at 2.09 µM. T. cruzi beta-gal in NIH3T3, GalScreen luminescence, 90 h. 5,600 compounds, 21% hits. shares compounds with T cruzi growth-1;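 active means mean inhibition above about 95%, with at least 55% of replicates also reaching it, limit read from the data; inconclusive means meets just one of the two conditions; inactive means meets neither condition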
NIH3T3 tox: NIH/3T3 (mouse) viability loss; NIH/3T3 viability, CellTiter-Glo ATP luminescence, 90 h; 5,600 compounds, 14% hits; shares compounds with T cruzi growth-1; cytotoxicity (signal decrease), % at 8.35 µM;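 active means mean signal decrease across replicates above about 35% based on untreated-well scatter, with enough replicates individually passing, limit read from the data; inconclusive means no rule stated though some were filed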
3T3 cytotox 2: cytotoxicity in mouse NIH/3T3 fibroblasts. 5,600 compounds, 56% hits. NIH/3T3 viability, CellTiter-Glo ATP luminescence, 90 h. inhibition, % at 24.9 µM. shares compounds with T cruzi growth-1;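 active means mean loss of cell viability signal at or above a set limit, and enough replicates individually reaching it; inconclusive means meets only the mean limit or only the replicate share; inactive means meets neither condition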
Each line names hits and unclear results; the compound was inactive in the other large screens (follow-up assays come after a bar, where shown). Only a selection was taken, and hits are over-represented in it overall.

C[C@@H]1CCCCO[C@H](CN(C)C(=O)c2ccncc2)[C@H](C)CN([C@@H](C)CO)C(=O)c2cc(NC(=O)c3ccncc3)ccc2O1	none
Cc1ccc(S(=O)(=O)Nc2ccc3c(c2)C(=O)N([C@@H](C)CO)C[C@H](C)[C@H](CN(C)C(=O)Nc2ccc(C(F)(F)F)cc2)OCCCC[C@H](C)O3)cc1	none (no result: T cruzi growth-1)
C[C@H]1CN([C@@H](C)CO)C(=O)c2cc(-c3cccnc3)cnc2O[C@@H]1CN(C)Cc1ccc(Oc2ccccc2)cc1	T cruzi growth-1 inconclusive | T cruzi growth-2 106.8 | T cruzi growth-3 inactive | NIH3T3 tox inactive | 3T3 cytotox 2 103.8
CC(C)NC(=O)N1CCCCN2[C@H](CO)[C@H](c3ccc(C#CC4CC4)cc3)[C@@H]2C1	none (no result: IDH1 mut inh)
COc1ccc(C#Cc2ccc3c(c2)[C@@H]2[C@@H](CCN2C(=O)c2cnccn2)[C@@H](CO)N3)cc1	none (no result: IDH1 mut inh)
CC(C)CC#Cc1ccc2c(c1)O[C@@H](CN(C)C(=O)NC1CCCC1)[C@@H](C)CN([C@H](C)CO)S2(=O)=O	T cruzi growth-1 119 | T cruzi growth-2 106 | T cruzi growth-3 inactive | NIH3T3 tox inactive | 3T3 cytotox 2 102
COCC(=O)Nc1ccc2c(c1)[C@H]1C[C@@H](CC(=O)OC)O[C@@H](CO)[C@H]1O2	none
COc1ccc(-c2nc3c(c(SC)n2)COC(C)(C)C3)cc1	none (no result: KDM4C inh, T cruzi growth-1)
C[C@@H]1CN([C@@H](C)CO)C(=O)c2cc(NS(=O)(=O)c3ccc(F)cc3)ccc2O[C@@H](C)CCCCO[C@@H]1CN(C)C(=O)Nc1cccc2ccccc12	T cruzi growth-1 101 (no result: IDH1 mut inh) | T cruzi growth-2 104 | T cruzi growth-3 inactive | NIH3T3 tox inactive | 3T3 cytotox 2 inactive
Cc1cccc(S(=O)(=O)N2C[C@@H](O)COC[C@@H]3O[C@H](CC(=O)Nc4ccc(-c5ccccc5)cc4)CC[C@H]32)c1	T cruzi growth-1 119.5 (no result: IDH1 mut inh) | T cruzi growth-2 106.6 | T cruzi growth-3 inactive | NIH3T3 tox inconclusive | 3T3 cytotox 2 41.2
O=C(C[C@@H]1CC[C@@H]2[C@H](COC[C@@H](O)CN2Cc2ccc3c(c2)OCO3)O1)Nc1ccc(-c2ccccc2)cc1	T cruzi growth-1 102.2 (no result: IDH1 mut inh) | T cruzi growth-2 97.1 | T cruzi growth-3 inactive | NIH3T3 tox 36.3 | 3T3 cytotox 2 50.8
CN(C)c1ccc2c(c1)[C@H]1C[C@H](CC(=O)N3CCc4ccccc4C3)O[C@@H](CO)[C@H]1O2	none
CO[C@H](CN(C)Cc1ccc(-c2ccccn2)cc1)[C@@H](C)CN(C(=O)Nc1ccc(F)cc1)[C@@H](C)CO	KDM4C inh inconclusive, T cruzi growth-1 100 | T cruzi growth-2 102 | T cruzi growth-3 inactive | NIH3T3 tox inactive | 3T3 cytotox 2 inactive
C[C@@H]1CN([C@@H](C)CO)C(=O)c2cc(NS(=O)(=O)c3ccc(Cl)cc3)ccc2O[C@@H](C)CCCCO[C@H]1CN(C)Cc1ccc(C(F)(F)F)cc1	T cruzi growth-1 inconclusive | T cruzi growth-2 inactive | T cruzi growth-3 113 | NIH3T3 tox 104 | 3T3 cytotox 2 106
C[C@@H]1CN([C@@H](C)CO)C(=O)c2cc(NS(=O)(=O)c3ccccc3)ccc2O[C@@H](C)CCCCO[C@H]1CN(C)S(=O)(=O)c1ccccc1	none (no result: IDH1 mut inh)
C[C@@H]1CCCCO[C@H](CN(C)C(=O)C2CCCCC2)[C@H](C)CN([C@H](C)CO)C(=O)c2cc(NS(=O)(=O)c3ccc(Cl)cc3)ccc2O1	T cruzi growth-1 inconclusive (no result: IDH1 mut inh) | T cruzi growth-2 105 | T cruzi growth-3 inactive | NIH3T3 tox inactive | 3T3 cytotox 2 52
CCC(=O)N1CC[C@H]2[C@@H]1c1cc(-c3ccc(F)cc3)ccc1N(C)[C@H]2CO	T cruzi growth-1 inconclusive (no result: IDH1 mut inh) | T cruzi growth-2 108 | T cruzi growth-3 inactive | NIH3T3 tox inactive | 3T3 cytotox 2 inactive
C[C@@H]1CN([C@@H](C)CO)C(=O)c2ccccc2-c2ccccc2CO[C@@H]1CN(C)C(=O)Nc1cccc(Cl)c1Cl	none (no result: IDH1 mut inh, T cruzi growth-1)
CCCNC(=O)N1C[C@H](C)[C@@H](OC)CN(C)C(=O)c2ccc(NC(=O)CC)cc2OC[C@H]1C	none
O=C(NCC1CCCCC1)[C@H]1N[C@H]2c3ccc(C4=CCCCC4)c(=O)n3C[C@H]2[C@@H]1CO	none (no result: IDH1 mut inh)
CC(C)NC(=O)Nc1ccc2c(c1)C(=O)N([C@H](C)CO)C[C@H](C)[C@@H](CN(C)C(=O)Nc1ccc(C(F)(F)F)cc1)OCCCC[C@@H](C)O2	none (no result: IDH1 mut inh)
Cc1ccc(S(=O)(=O)N(C)C[C@H]2OCc3ccccc3-c3c(n(C)c4ccccc34)C(=O)N([C@@H](C)CO)C[C@H]2C)cc1	none (no result: IDH1 mut inh)
